From ChEMBL document CHEMBL1795254, “Synthesis, structure-affinity relationships, and molecular modeling studies of novel pyrazolo[3,4-c]quinoline derivatives as adenosine receptor antagonists” (Bioorg Med Chem, 2011)

What was measured:
[1] = target: T1, Adenosine receptor A2b (Homo sapiens) (UniProt P29275); assay: Antagonist activity at human recombinant adenosine A2B receptor expressed in CHO cells assessed as inhibition of NECA-induced cAMP levels at 1 uM; format: functional, cell-based
T1 sequence (whole entry): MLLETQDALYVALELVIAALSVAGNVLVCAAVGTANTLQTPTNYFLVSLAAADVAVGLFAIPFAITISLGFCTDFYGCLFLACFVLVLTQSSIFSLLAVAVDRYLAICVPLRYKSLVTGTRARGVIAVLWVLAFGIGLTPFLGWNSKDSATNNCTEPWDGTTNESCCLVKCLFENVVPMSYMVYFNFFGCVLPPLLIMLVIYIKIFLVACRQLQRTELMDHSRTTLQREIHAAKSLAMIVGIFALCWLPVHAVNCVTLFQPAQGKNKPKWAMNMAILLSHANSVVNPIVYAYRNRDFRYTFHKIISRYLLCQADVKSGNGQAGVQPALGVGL
Method in brief: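 hA2B-transfected CHO cells (1×10⁶/assay), preincubated 10 min at 37 °C in pH 7.4 saline-Hepes-glucose buffer with 2 IU/ml adenosine deaminase and Ro 20-1724 as phosphodiesterase inhibitor. Compound tested against 200 nM NECA-stimulated cAMP. Reaction stopped with cold 6% TCA and ether-extracted. cAMP measured by competition binding with [³H]cAMP and bovine adrenal binding protein (150 min, 4 °C), charcoal separation, scintillation counting; expressed as percentage inhibition.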

[2] = target: T2, Adenosine receptor A2a (Homo sapiens, UniProt P29274); assay: Displacement of [3H]ZM241385 from human recombinant adenosine A2A receptor expressed in CHO cell membranes at 1 uM by scintillation counting
Method in brief: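 Uses 1 nM [³H]ZM241385 with hA2A CHO membranes in 50 mM Tris-HCl, 10 mM MgCl2, pH 7.4, for 60 min at 4 °C. Ki from six to eight antagonist concentrations via Cheng–Prusoff with weighted nonlinear least-squares fitting; four assays in duplicate (mean ± SEM). Single-concentration runs give percentage inhibition.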

[3] = target: T3, Adenosine receptor A1 (Homo sapiens) (UniProt P30542); assay: Displacement of [3H]DPCPX from human recombinant adenosine A1 receptor expressed in CHO cell membranes at 1 uM by scintillation counting
T3 sequence (whole entry): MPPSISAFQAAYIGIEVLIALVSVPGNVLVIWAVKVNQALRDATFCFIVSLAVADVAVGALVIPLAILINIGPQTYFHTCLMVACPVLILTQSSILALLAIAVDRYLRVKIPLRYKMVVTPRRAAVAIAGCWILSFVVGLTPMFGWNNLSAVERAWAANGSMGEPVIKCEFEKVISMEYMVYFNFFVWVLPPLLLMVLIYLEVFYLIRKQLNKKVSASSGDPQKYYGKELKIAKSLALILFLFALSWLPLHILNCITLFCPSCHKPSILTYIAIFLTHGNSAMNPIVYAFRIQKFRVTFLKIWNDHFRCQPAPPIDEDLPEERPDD
Method in brief: (§1)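 hA1 CHO membranes incubated with 1 nM [³H]DPCPX for 120 min at 25 °C in 50 mM Tris-HCl, pH 7.4. Ki from six to eight antagonist concentrations: IC50 converted by Cheng–Prusoff, curves fitted by weighted nonlinear least squares, four separate assays in duplicate (mean ± SEM). Single-concentration runs give percentage inhibition of specific binding.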

[4] = target: T4, Adenosine receptor A3 (Homo sapiens) (UniProt P0DMS8); assay: Displacement of [125I]I-AB-MECA from human recombinant adenosine A3 receptor expressed in CHO cells at 1 uM by scintillation counting; format: cell-based
T4 sequence (whole entry): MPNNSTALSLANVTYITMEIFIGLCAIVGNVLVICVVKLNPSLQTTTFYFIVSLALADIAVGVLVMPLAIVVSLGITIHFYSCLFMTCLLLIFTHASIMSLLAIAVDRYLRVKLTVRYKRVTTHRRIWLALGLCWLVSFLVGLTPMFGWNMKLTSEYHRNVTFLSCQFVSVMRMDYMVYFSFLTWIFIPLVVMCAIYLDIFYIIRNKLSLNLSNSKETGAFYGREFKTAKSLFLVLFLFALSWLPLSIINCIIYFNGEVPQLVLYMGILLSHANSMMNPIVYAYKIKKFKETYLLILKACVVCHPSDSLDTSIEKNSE
Method in brief: (§2)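 For hA3, CHO membranes are incubated with [¹²⁵I]AB-MECA in 50 mM Tris-HCl, 10 mM MgCl2, 1 mM EDTA, pH 7.4, for 120 min at 4 °C. Ki from six to eight ligand concentrations via Cheng–Prusoff with weighted nonlinear least-squares fitting; four assays in duplicate (mean ± SEM). Single-concentration runs give percentage inhibition.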

[5] = target: T5, Adenosine receptor A1 (Homo sapiens, UniProt P30542); assay: Displacement of [3H]DPCPX from human recombinant adenosine A1 receptor expressed in CHO cell membranes by scintillation counting; method in brief: as §1
T5 sequence (P30542 whole entry): T3 sequence (whole entry)

[6] = target: T2, Adenosine receptor A2a; details: CHO, 10 uM
[7] = target: T6, Adenosine receptor A3 (Homo sapiens, UniProt P0DMS8); assay: Displacement of [125I]I-AB-MECA from human recombinant adenosine A3 receptor expressed in CHO cells by scintillation counting; format: cell-based; method in brief: as §2
T6 sequence (P0DMS8 whole entry): T4 sequence (whole entry)

[8] = target: T2, Adenosine receptor A2a; assay: Displacement of [3H]ZM241385 from human recombinant adenosine A2A receptor expressed in CHO cell membranes by scintillation counting

T2 sequence (P29274 whole entry): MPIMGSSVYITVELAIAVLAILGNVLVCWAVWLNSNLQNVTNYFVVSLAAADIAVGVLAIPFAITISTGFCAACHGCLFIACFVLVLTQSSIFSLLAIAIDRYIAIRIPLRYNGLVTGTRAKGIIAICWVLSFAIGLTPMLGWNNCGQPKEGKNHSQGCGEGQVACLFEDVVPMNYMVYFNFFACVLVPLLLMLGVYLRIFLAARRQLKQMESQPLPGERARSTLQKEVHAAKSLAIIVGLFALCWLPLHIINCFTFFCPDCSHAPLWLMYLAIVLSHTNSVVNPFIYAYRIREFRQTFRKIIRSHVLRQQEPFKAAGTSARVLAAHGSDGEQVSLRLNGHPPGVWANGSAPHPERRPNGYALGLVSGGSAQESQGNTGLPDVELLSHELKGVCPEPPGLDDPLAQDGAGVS

SMILES	inhibition [1]	inhibition [2]	inhibition [3]	inhibition [4]	Ki [5]	inhibition [6]	Ki [7]	Ki [8]
Cn1cc2c(n1)c(=O)[nH]c1ccccc12	2%	1%	2%	12%				
Nc1nc2c(Br)cccc2c2cn(-c3ccccc3)nc12	2%	35%		29%	300 nM			
Nc1nc2c(O)cccc2c2cn(-c3ccccc3)nc12	4%	19%		20%	100 nM			
O=C(Nc1cccc2c1[nH]c(=O)c1nn(-c3ccccc3)cc12)OCc1ccccc1	5%	1%	3%	14%				
Nc1nc2c(OCCc3ccccc3)cccc2c2cn(-c3ccccc3)nc12	5%	11%	40%	28%				
Nc1nc2c(OCc3ccccc3)cccc2c2cn(-c3ccccc3)nc12	5%	16%		20%	140 nM			
O=c1[nH]c2c(Br)cccc2c2cn(-c3ccccc3)nc12	5%	17%	8%	16%				
Nc1nc2c(NCc3ccccc3)cccc2c2cn(-c3ccccc3)nc12	3%	1%		1%	455 nM			
O=c1[nH]c2c(O)cccc2c2cn(-c3ccccc3)nc12	4%	5%	1%	16%				
O=c1[nH]c2ccccc2c2cn(-c3ccccc3)nc12						43%		
O=c1[nH]c2c(OC(c3ccccc3)c3ccccc3)cccc2c2cn(-c3ccccc3)nc12	7%	1%	6%	6%				
Cn1cc2c(n1)c(=O)[nH]c1c(OCc3ccccc3)cccc12	3%	1%	2%				600 nM	
Cn1cc2c(n1)c(N)nc1c(OCc3ccccc3)cccc12	4%				970 nM		500 nM	750 nM
Nc1cccc2c1[nH]c(=O)c1nn(-c3ccccc3)cc12	5%	1%	8%	18%				
Cn1cc2c(n1)c(N)nc1ccccc12	5%	26%	20%	18%				
O=c1[nH]c2c(OCc3ccccc3)cccc2c2cn(-c3ccccc3)nc12	2%	1%	20%	33%				
